The results in this text go back to ChEMBL document CHEMBL1138746, “Indolebutylamines as selective 5-HT(1A) agonists” (J Med Chem, 2004).

pIC50: −log10 of the molar value. A value given as a limit tells only on which side of the number the result lay.

Assay [1] is described as follows: Inhibition of 5-hydroxytryptamine 1D receptor.
A short description of assay [2]: Inhibition of 5-hydroxytryptamine 2A receptor.
Assay [3] can be described thus: Inhibition of hydroxytryptamine 2C receptor.
Assay [4] deals with T1, Adrenergic receptor alpha-1 (Homo sapiens, UniProt P35348+P25100+P35368).
T1 sequence (P35348 whole entry): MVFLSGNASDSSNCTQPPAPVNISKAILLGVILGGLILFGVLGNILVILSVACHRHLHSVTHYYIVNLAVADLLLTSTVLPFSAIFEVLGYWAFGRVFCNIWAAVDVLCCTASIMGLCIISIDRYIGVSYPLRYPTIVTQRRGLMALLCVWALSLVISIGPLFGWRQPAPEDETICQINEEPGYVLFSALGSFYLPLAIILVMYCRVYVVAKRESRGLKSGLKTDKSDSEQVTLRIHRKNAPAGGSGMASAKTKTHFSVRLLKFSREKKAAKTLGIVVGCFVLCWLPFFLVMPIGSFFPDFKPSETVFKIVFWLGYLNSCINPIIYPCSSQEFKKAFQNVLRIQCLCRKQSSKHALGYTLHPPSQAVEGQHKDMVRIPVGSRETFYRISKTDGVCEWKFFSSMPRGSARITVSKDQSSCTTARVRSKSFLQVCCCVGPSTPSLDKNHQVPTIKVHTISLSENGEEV
T1 sequence (P25100 whole entry): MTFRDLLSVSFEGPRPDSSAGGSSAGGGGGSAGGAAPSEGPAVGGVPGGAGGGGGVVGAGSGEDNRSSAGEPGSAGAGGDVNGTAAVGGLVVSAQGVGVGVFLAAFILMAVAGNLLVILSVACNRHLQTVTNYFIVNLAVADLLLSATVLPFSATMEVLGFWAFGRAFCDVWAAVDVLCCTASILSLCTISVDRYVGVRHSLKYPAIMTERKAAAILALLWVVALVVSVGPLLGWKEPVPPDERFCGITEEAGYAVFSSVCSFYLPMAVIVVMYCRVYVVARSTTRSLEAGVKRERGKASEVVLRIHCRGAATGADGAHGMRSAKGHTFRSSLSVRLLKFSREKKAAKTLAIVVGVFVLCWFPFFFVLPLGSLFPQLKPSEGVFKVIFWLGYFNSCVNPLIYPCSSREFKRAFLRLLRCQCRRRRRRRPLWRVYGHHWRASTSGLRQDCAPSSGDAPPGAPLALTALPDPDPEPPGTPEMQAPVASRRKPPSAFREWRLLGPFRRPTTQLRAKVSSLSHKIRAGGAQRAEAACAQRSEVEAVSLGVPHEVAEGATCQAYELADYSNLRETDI
T1 sequence (P35368 whole entry): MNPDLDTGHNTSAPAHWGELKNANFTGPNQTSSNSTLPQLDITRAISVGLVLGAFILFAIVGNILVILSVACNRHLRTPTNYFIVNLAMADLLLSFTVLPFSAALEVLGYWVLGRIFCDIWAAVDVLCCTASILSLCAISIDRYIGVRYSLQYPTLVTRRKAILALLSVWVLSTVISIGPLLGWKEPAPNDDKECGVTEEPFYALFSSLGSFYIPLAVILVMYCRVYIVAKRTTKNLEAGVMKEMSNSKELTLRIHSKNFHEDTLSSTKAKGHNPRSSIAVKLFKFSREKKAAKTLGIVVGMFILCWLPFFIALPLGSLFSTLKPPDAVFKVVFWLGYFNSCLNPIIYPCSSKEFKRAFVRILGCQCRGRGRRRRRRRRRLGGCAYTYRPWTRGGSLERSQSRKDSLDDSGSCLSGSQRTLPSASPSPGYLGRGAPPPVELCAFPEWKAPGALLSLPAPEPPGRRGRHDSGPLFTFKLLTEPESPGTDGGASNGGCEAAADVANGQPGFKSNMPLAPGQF
The assay can be described thus: Inhibition of Alpha-1 adrenergic receptor. The format is protein assay.

Assay [5] deals with T2, Adrenergic receptor alpha-2 (Homo sapiens, UniProt P08913+P18825+P18089).
T2 sequence (P08913 whole entry): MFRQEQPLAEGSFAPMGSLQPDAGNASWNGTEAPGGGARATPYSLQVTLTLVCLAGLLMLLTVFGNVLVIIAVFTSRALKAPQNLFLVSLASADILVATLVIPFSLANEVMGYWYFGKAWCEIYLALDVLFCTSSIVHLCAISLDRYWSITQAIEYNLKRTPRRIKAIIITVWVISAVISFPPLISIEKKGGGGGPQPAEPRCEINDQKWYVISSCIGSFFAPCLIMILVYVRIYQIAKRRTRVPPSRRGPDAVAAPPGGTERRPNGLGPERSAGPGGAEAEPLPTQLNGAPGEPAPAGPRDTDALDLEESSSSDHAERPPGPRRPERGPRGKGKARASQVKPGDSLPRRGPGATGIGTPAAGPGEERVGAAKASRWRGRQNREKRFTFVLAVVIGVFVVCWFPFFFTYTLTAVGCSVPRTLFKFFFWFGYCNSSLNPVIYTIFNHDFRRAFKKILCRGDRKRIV
T2 sequence (P18825 whole entry): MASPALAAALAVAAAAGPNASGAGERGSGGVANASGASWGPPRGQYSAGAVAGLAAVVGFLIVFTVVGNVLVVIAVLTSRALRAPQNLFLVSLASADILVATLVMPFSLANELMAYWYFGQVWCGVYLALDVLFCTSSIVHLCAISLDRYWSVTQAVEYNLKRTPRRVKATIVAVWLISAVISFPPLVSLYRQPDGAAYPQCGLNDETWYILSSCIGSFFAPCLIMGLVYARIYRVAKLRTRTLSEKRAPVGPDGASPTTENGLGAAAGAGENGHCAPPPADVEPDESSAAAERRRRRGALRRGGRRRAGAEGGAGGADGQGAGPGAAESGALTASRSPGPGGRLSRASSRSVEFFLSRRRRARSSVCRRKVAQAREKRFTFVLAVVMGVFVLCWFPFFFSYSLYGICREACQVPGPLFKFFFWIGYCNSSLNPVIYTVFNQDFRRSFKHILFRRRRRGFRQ
T2 sequence (P18089 whole entry): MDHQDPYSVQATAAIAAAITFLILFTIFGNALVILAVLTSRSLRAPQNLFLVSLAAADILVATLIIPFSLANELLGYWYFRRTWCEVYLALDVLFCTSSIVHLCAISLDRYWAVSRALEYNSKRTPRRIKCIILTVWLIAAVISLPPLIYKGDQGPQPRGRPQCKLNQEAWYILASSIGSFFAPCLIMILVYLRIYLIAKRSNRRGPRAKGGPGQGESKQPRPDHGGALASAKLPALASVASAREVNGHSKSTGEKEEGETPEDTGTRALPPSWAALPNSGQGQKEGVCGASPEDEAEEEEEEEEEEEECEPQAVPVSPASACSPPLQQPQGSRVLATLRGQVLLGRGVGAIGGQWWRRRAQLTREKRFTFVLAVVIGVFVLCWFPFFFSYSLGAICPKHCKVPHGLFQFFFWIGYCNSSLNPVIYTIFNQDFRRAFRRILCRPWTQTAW
The assay is described as follows: Inhibition of Alpha-2 adrenergic receptor. The format is protein assay.

Another assay addresses D(2) dopamine receptor (Rattus norvegicus, UniProt P61169). The assay is described as follows: Displacement of [3H]spiperone from dopamine D2 receptor of rat striatal membranes. The format is cell membranes, Membrane. An outline of the steps: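 Rat striatal membranes (0.3–1.0 mg protein/mL) were incubated with 0.1 nM [3H]spiperone in Tris-HCl buffer (pH 7.1) containing 120 mmol/L NaCl, 5 mmol/L KCl, 1 mmol/L CaCl2, 1 mmol/L MgCl2 and 0.1% ascorbic acid, at 37 °C for 15 min. Bound ligand was separated by filtration with three ice-cold washes. Nonspecific binding was defined with 1 mmol/L (+)-butaclamol. IC50 (50% inhibition of binding) came from 5–10 concentrations, each in triplicate.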
For orientation: Loss of bound radioactivity is the signal in a displacement assay; it reports binding, not function.

Assay [6] is described as follows: Inhibition of Histamine H1 receptor.
Assay [7] in a line: Inhibition of 5-hydroxytryptamine 2C receptor.
Assay [8] has as its target T3, 5-hydroxytryptamine receptor 1A (Rattus norvegicus, UniProt P19327).
T3 sequence (P19327 whole entry): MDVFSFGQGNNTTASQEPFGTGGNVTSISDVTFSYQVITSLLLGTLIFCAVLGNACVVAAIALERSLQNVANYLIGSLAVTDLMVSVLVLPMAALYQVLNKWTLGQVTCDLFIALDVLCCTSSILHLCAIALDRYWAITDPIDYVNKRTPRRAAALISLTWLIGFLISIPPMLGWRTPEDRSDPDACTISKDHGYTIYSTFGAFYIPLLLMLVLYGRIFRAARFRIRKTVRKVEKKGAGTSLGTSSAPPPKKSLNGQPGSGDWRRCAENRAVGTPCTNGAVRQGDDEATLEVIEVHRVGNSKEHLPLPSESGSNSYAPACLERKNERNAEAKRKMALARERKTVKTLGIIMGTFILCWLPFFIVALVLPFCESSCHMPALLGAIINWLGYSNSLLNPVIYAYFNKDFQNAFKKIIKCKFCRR
The assay can be described thus: Inhibition of 8-OH DPAT bindign to rat hydroxytryptamine 1A receptor in hippocampal membranes.

Assay [9] has as its target 5-hydroxytryptamine receptor 1A (Homo sapiens) (UniProt P08908). The assay can be described thus: Effective dose against 5-hydroxytryptamine 1A receptor.
The target is the same in assay [10]. The assay is described as follows: Effective dose against 5-HT1a receptor.

Sequence of D(2) dopamine receptor (P61169 whole entry): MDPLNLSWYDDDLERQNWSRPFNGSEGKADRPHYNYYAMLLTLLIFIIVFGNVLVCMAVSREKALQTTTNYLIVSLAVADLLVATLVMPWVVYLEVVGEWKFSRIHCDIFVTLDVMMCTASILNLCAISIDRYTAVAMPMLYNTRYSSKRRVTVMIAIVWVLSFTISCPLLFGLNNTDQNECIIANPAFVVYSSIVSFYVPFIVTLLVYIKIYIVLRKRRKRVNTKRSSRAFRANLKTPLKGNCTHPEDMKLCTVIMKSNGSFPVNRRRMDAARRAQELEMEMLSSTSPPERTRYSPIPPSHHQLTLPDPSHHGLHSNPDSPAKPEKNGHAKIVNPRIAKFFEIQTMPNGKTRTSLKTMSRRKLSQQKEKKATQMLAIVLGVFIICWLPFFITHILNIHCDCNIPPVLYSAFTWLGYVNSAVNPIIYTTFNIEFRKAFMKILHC
Sequence of 5-hydroxytryptamine receptor 1A (Homo sapiens) (P08908 whole entry, looked up): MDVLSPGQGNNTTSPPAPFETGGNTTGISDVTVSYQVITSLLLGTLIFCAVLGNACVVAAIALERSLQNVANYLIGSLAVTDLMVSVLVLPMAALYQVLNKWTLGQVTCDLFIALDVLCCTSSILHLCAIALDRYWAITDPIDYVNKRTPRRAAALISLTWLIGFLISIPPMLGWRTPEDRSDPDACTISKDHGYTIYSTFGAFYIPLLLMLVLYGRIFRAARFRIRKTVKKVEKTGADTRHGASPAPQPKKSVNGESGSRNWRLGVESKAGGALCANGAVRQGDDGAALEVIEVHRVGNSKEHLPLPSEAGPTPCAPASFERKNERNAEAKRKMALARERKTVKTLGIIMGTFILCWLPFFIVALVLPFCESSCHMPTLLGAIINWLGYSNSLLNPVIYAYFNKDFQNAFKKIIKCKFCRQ

What is called pIC50 is −log10 of the IC50, conventionally taken in molar units. A lower pIC50 goes with a large IC50. The term IC50 denotes the concentration needed to halve the response being measured. Higher therefore signals weaker potency. With `COc1ccc(N2CCN(CCCCc3c[nH]c4ccc(OC)cc34)CC2)cc1`, the pIC50 is < 5.00 in assay [1]; 6.12 in assay [2]; 5.40 in assay [3]; 6.38 at D(2) dopamine receptor; 7.39 in assay [6]. Besides, the IC50 in assay [4] came to 1000 nM; in [5], 7000 nM.
Regarding `NC(=O)c1ccc2[nH]cc(CCCCN3CCN(c4ccc5c(c4)OCO5)CC3)c2c1`, the pIC50 in assay [1] was 6.40; in [2] it was 6.62; in assay [7], 6.10; at D(2) dopamine receptor, 7.66; in [6], 7.72; in assay [8], 9.40. In addition, the IC50 in [4] stood at 100 nM; in assay [5], 900 nM.
As to `NC(=O)c1ccc2[nH]cc(CCCCN3CCN(c4ccc5c(c4)CCCO5)CC3)c2c1`, the pIC50 at D(2) dopamine receptor is 7.00; in assay [8] it was 9.30. In assay [9], the ED50 was 0.07 nM.
`COc1ccc(N2CCN(CCCCc3c[nH]c4ccc(C(N)=O)cc34)CC2)cc1`: the pIC50 in [2] was 6.66; on D(2) dopamine receptor it was 6.85; in assay [6], 6.00; in assay [8], 10.05. In addition, the figures for the IC50 in assay [4] and in [5] were 700 nM and 2000 nM, respectively.
Consider `NC(=O)c1ccc(N2CCN(CCCCc3c[nH]c4ccc(C(N)=O)cc34)CC2)cc1`, for which, at D(2) dopamine receptor, the pIC50 is < 6.07. Besides, the ED50 in [10] turned out to be 4.7 nM.
